Assay: Treatment-emergent adverse events, SAD period
Format: in vivo, human
Procedure, shortened: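 Double-blind, placebo-controlled study in healthy men and nonchildbearing women aged 18–55 y. The SAD period gave one fasted oral dose; the MAD period gave fed dosing q.d. for 10 days, plus a separate b.i.d. cohort. TEAEs, serious AEs and discontinuation AEs were monitored ≥28 days after the last dose. Vital signs, physical exam, 12-lead ECG, hematology, clinical chemistry and urinalysis were also recorded. Data summarized descriptively.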

Cn1cc(-c2cn3nccc3c(-c3cnn([C@]4(CC#N)C[C@@H](C#N)C4)c3)n2)cn1 [PF‐06826647]
SAEs (SAD 30 mg (n = 8)): 0 n
Severe AEs (SAD 30 mg (n = 8)): 0 n
AEs (SAD 100 mg (n = 7)): 9 n
AEs leading to study drug dose reduction or interruption (SAD 100 mg (n = 7)): 0 n
Participants with AEs (SAD 100 mg (n = 7)): 1 (14.3) n (%)
Participants with TEAEs: Alanine aminotransferase increased (SAD 100 mg (n = 7)): 0 n (%)
Participants with TEAEs: Aspartate aminotransferase increased (SAD 100 mg (n = 7)): 0 n (%)
Participants with TEAEs: Edema (SAD 100 mg (n = 7)): 1 (14.3) n (%)
Participants with TEAEs: Face edema (SAD 100 mg (n = 7)): 1 (14.3) n (%)
Participants with TEAEs: Gastrointestinal disorders (SOC) (SAD 100 mg (n = 7)): 1 (14.3) n (%)
Participants with TEAEs: General disorders and administration site conditions (SOC) (SAD 100 mg (n = 7)): 1 (14.3) n (%)
Participants with TEAEs: Headache (SAD 100 mg (n = 7)): 1 (14.3) n (%)
Participants with TEAEs: Injury, poisoning, and procedural complications (SOC) (SAD 100 mg (n = 7)): 1 (14.3) n (%)
Participants with TEAEs: Investigations (SOC) (SAD 100 mg (n = 7)): 0 n (%)
Participants with TEAEs: Nausea (SAD 100 mg (n = 7)): 1 (14.3) n (%)
Participants with TEAEs: Nervous system disorders (SOC) (SAD 100 mg (n = 7)): 1 (14.3) n (%)
Participants with TEAEs: Periorbital hematoma (SAD 100 mg (n = 7)): 1 (14.3) n (%)
Participants with TEAEs: Periorbital hemorrhage (SAD 100 mg (n = 7)): 1 (14.3) n (%)
Participants with TEAEs: Peripheral swelling (SAD 100 mg (n = 7)): 0 n (%)
Participants with TEAEs: Pruritus (SAD 100 mg (n = 7)): 1 (14.3) n (%)
Participants with TEAEs: Rash (SAD 100 mg (n = 7)): 1 (14.3) n (%)
Participants with TEAEs: Skin and subcutaneous tissue disorders (SOC) (SAD 100 mg (n = 7)): 1 (14.3) n (%)
Participants with TEAEs: Urticaria (SAD 100 mg (n = 7)): 1 (14.3) n (%)
SAEs (SAD 100 mg (n = 7)): 0 n
Severe AEs (SAD 100 mg (n = 7)): 0 n
AEs (SAD 400 mg (n = 8)): 0 n
AEs leading to study drug dose reduction or interruption (SAD 400 mg (n = 8)): 0 n
Participants with AEs (SAD 400 mg (n = 8)): 0 n (%)
Participants with TEAEs: Alanine aminotransferase increased (SAD 400 mg (n = 8)): 0 n (%)
Participants with TEAEs: Aspartate aminotransferase increased (SAD 400 mg (n = 8)): 0 n (%)
Participants with TEAEs: Edema (SAD 400 mg (n = 8)): 0 n (%)
Participants with TEAEs: Face edema (SAD 400 mg (n = 8)): 0 n (%)
Participants with TEAEs: Gastrointestinal disorders (SOC) (SAD 400 mg (n = 8)): 0 n (%)
Participants with TEAEs: General disorders and administration site conditions (SOC) (SAD 400 mg (n = 8)): 0 n (%)
Participants with TEAEs: Headache (SAD 400 mg (n = 8)): 0 n (%)
Participants with TEAEs: Injury, poisoning, and procedural complications (SOC) (SAD 400 mg (n = 8)): 0 n (%)
Participants with TEAEs: Investigations (SOC) (SAD 400 mg (n = 8)): 0 n (%)
Participants with TEAEs: Nausea (SAD 400 mg (n = 8)): 0 n (%)
Participants with TEAEs: Nervous system disorders (SOC) (SAD 400 mg (n = 8)): 0 n (%)
Participants with TEAEs: Periorbital hematoma (SAD 400 mg (n = 8)): 0 n (%)
Participants with TEAEs: Periorbital hemorrhage (SAD 400 mg (n = 8)): 0 n (%)
Participants with TEAEs: Peripheral swelling (SAD 400 mg (n = 8)): 0 n (%)
Participants with TEAEs: Pruritus (SAD 400 mg (n = 8)): 0 n (%)
Participants with TEAEs: Rash (SAD 400 mg (n = 8)): 0 n (%)
Participants with TEAEs: Skin and subcutaneous tissue disorders (SOC) (SAD 400 mg (n = 8)): 0 n (%)
Participants with TEAEs: Urticaria (SAD 400 mg (n = 8)): 0 n (%)
SAEs (SAD 400 mg (n = 8)): 0 n
Severe AEs (SAD 400 mg (n = 8)): 0 n
AEs (SAD 1,600 mg (n = 6)): 3 n
AEs leading to study drug dose reduction or interruption (SAD 1,600 mg (n = 6)): 0 n
Participants with AEs (SAD 1,600 mg (n = 6)): 2 (33.3) n (%)
Participants with TEAEs: Alanine aminotransferase increased (SAD 1,600 mg (n = 6)): 1 (16.7) n (%)
Participants with TEAEs: Aspartate aminotransferase increased (SAD 1,600 mg (n = 6)): 1 (16.7) n (%)
Participants with TEAEs: Edema (SAD 1,600 mg (n = 6)): 0 n (%)
Participants with TEAEs: Face edema (SAD 1,600 mg (n = 6)): 0 n (%)
Participants with TEAEs: Gastrointestinal disorders (SOC) (SAD 1,600 mg (n = 6)): 0 n (%)
Participants with TEAEs: General disorders and administration site conditions (SOC) (SAD 1,600 mg (n = 6)): 1 (16.7) n (%)
Participants with TEAEs: Headache (SAD 1,600 mg (n = 6)): 0 n (%)
Participants with TEAEs: Injury, poisoning, and procedural complications (SOC) (SAD 1,600 mg (n = 6)): 0 n (%)
Participants with TEAEs: Investigations (SOC) (SAD 1,600 mg (n = 6)): 1 (16.7) n (%)
Participants with TEAEs: Nausea (SAD 1,600 mg (n = 6)): 0 n (%)
Participants with TEAEs: Nervous system disorders (SOC) (SAD 1,600 mg (n = 6)): 0 n (%)
Participants with TEAEs: Periorbital hematoma (SAD 1,600 mg (n = 6)): 0 n (%)
Participants with TEAEs: Periorbital hemorrhage (SAD 1,600 mg (n = 6)): 0 n (%)
Participants with TEAEs: Peripheral swelling (SAD 1,600 mg (n = 6)): 1 (16.7) n (%)
Participants with TEAEs: Pruritus (SAD 1,600 mg (n = 6)): 0 n (%)
Participants with TEAEs: Rash (SAD 1,600 mg (n = 6)): 0 n (%)
Participants with TEAEs: Skin and subcutaneous tissue disorders (SOC) (SAD 1,600 mg (n = 6)): 0 n (%)
Participants with TEAEs: Urticaria (SAD 1,600 mg (n = 6)): 0 n (%)
SAEs (SAD 1,600 mg (n = 6)): 0 n
Severe AEs (SAD 1,600 mg (n = 6)): 0 n
